Converted amounts (≈) assume the structure as drawn. The source made the active and inactive calls. The rule behind the calls is not given here.
How the values were obtained:
Helicobacter pylori [1] = test: Antibacterial activity against multidrug-resistant Helicobacter pylori v1354; format: functional
Procedure, shortened: (§1)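 Minimum bactericidal concentration (MBC), expressed in µM, determined against H. pylori reference strain Hp 26695 and the clinical isolates v1254 and v1354. Both isolates are resistant to metronidazole and clarithromycin. Amoxicillin, clarithromycin and metronidazole served as standard antimicrobial comparators.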

Helicobacter pylori [2] = test: Inhibition of Helicobacter pylori invasion into human AGS cells at 2.5 uM after 6 hrs; format: functional
Procedure, shortened: (§2)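 AGS cells, untreated or treated with compound, then infected with H. pylori at MOI 50 for 6 h. Bacterial adhesion to, or invasion into, the cells was measured. Compounds tested at 2.5, 5.0 and 10.0 µM. DMSO vehicle and antibiotic controls at 2.5 µM. Values are mean ± SD of at least six independent experiments; Student's t-test against DMSO-treated cells.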

Helicobacter pylori [3] = test: Inhibition of Helicobacter pylori-induced inflammation in human AGS cells assessed as reduction of NF-kappaB activity at 2.5 uM after 6 hrs by luciferase reporter gene assay relative to control; format: functional
Procedure, shortened: (§3)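 AGS cells transfected with an NF-κB luciferase reporter construct. Cells were treated with compound (2.5–10 µM) and infected with H. pylori, then luciferase expression was measured. Activity is expressed relative to DMSO-treated control. Antibiotics at 2.5 µM served as reference. Values are mean ± SD of at least three independent experiments.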

Helicobacter pylori [4] = test: Antibacterial activity against multidrug-resistant Helicobacter pylori v1254; format: functional; procedure, shortened: as §1
Helicobacter pylori [5] = test: Inhibition of Helicobacter pylori-induced inflammation in human AGS cells assessed as reduction of IL-8 production at 10 uM by ELISA; format: functional
Procedure, shortened: (§4)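 IL-8 in culture supernatants measured from H. pylori-infected AGS cells pre-treated with compound at 2.5, 5.0 or 10.0 µM. Inhibition calculated against DMSO control-treated cells. Values are mean ± SD of at least three independent experiments.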

Helicobacter pylori [6] = test: Antibacterial activity against Helicobacter pylori Hp 26695; format: functional; procedure, shortened: as §1
Helicobacter pylori [7] = test: Inhibition of Helicobacter pylori adhesion into human AGS cells at 10 uM after 6 hrs; format: functional; procedure, shortened: as §2
Helicobacter pylori [8] = test: Inhibition of Helicobacter pylori invasion into human AGS cells at 5 uM after 6 hrs; format: functional; procedure, shortened: as §2
Helicobacter pylori [9] = test: Inhibition of Helicobacter pylori-induced inflammation in human AGS cells assessed as reduction of NF-kappaB activity after 6 hrs by luciferase reporter gene assay relative to control; format: functional; procedure, shortened: as §3
Helicobacter pylori [10] = test: Inhibition of Helicobacter pylori invasion into human AGS cells at 10 uM after 6 hrs; format: functional; procedure, shortened: as §2
Helicobacter pylori [11] = test: Inhibition of Helicobacter pylori-induced inflammation in human AGS cells assessed as reduction of NF-kappaB activity at 10 uM after 6 hrs by luciferase reporter gene assay relative to control; format: functional; procedure, shortened: as §3
Helicobacter pylori [12] = test: Inhibition of Helicobacter pylori-induced inflammation in human AGS cells assessed as reduction of IL-8 production at 2.5 uM by ELISA; format: functional; procedure, shortened: as §4
AGS = test: Cytotoxicity against human AGS cells assessed as cell viability at 0.5 ug/ml by MTT assay; format: cell-based; conditions: in the assay text read “0.5 mg/ml” for “0.5 ug/ml”
Procedure, shortened: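 MTT viability assay on AGS human gastric epithelial cells, run at 0.5 mg/ml, the top concentration used in the H. pylori growth test.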

Helicobacter pylori [13] = test: Inhibition of Helicobacter pylori adhesion into human AGS cells at 5 uM after 6 hrs; format: functional; procedure, shortened: as §2
Helicobacter pylori [14] = test: Inhibition of Helicobacter pylori-induced inflammation in human AGS cells assessed as reduction of IL-8 production at 5 uM by ELISA; format: functional; procedure, shortened: as §4
Helicobacter pylori [15] = test: Inhibition of sHelicobacter pylori adhesion into human AGS cells at 2.5 uM after 6 hrs; format: functional; procedure, shortened: as §2
Helicobacter pylori [16] = test: Inhibition of Helicobacter pylori-induced inflammation in human AGS cells assessed as reduction of NF-kappaB activity at 5 uM after 6 hrs by luciferase reporter gene assay relative to control; format: functional; procedure, shortened: as §3

Row | Structure (SMILES) | MBC (Helicobacter pylori [1]) [µM] | inhibition at 2.5 µM (Helicobacter pylori [2]) [%] | inhibition (Helicobacter pylori [3]) | MBC (Helicobacter pylori [4]) [µM] | inhibition at 10 µM (Helicobacter pylori [5]) [%] | MBC (Helicobacter pylori [6]) [µM] | inhibition (Helicobacter pylori [2]) | inhibition (Helicobacter pylori [8]) | inhibition (Helicobacter pylori [9]) | inhibition at 2.5 µM (Helicobacter pylori [3]) [%] | inhibition (Helicobacter pylori [10]) | inhibition at 10 µM (Helicobacter pylori [11]) [%] | inhibition at 2.5 µM (Helicobacter pylori [12]) [%] | Activity (AGS) | inhibition at 5 µM (Helicobacter pylori [14]) [%] | inhibition at 5 µM (Helicobacter pylori [13]) [%] | inhibition at 2.5 µM (Helicobacter pylori [15]) [%] | other results
1 | CC[C@H]1OC(=O)[C@H](C)[C@@H](O[C@H]2C[C@@](C)(OC)[C@@H](O)[C@H](C)O2)[C@H](C)[C@@H](O[C@@H]2O[C@H](C)C[C@H](N(C)C)[C@H]2O)[C@](C)(OC)C[C@@H](C)C(=O)[C@H](C)[C@@H](O)[C@]1(C)O [CLARITHROMYCIN] | 25 (≈ 18.7 µg/mL) | > 90 | inactive | 50 (≈ 37.4 µg/mL) | 81.9 | 1.6 (≈ 1.2 µg/mL) | – | – | – | – | – | – | – | – | – | – | – | –
2 | COc1ccc(/C=C/C(=O)c2cc(OC)c(OC)c(OC)c2)cc1 | 100 (≈ 32.8 µg/mL) | – | – | 100 (≈ 32.8 µg/mL) | 59.4 | 100 (≈ 32.8 µg/mL) | inactive | Active | Dose-dependent effect | 14.7 | Active | 66 | 8 | Non-toxic | 23.4 | – | – | inhibition (Helicobacter pylori [7]): Active; inhibition (Helicobacter pylori [13]): Active
3 | COc1cccc(/C=C/C(=O)c2cc(OC)c(OC)c(OC)c2)c1OC | 25 (≈ 8.96 µg/mL) | – | – | 50 (≈ 17.9 µg/mL) | 87 | 25 (≈ 8.96 µg/mL) | inactive | Active | Dose-dependent effect | 39.8 | Active | 90.6 | 24.6 | Non-toxic | 65.2 | 73.3 | 66.6 | inhibition at 10 µM (Helicobacter pylori [7]): 99.9%
4 | Cc1ncc([N+](=O)[O-])n1CCO [METRONIDAZOLE] | 800 (≈ 137 µg/mL) | 20 | inactive | 400 (≈ 68.5 µg/mL) | 81.9 | 25 (≈ 4.28 µg/mL) | – | – | – | – | – | – | – | – | – | – | – | –
5 | CC1(C)S[C@@H]2[C@H](NC(=O)[C@H](N)c3ccc(O)cc3)C(=O)N2[C@H]1C(=O)O [AMOXICILLIN] | 12.5 (≈ 4.57 µg/mL) | > 90 | inactive | 12.5 (≈ 4.57 µg/mL) | 81.9 | 12.5 (≈ 4.57 µg/mL) | – | – | – | – | – | – | – | – | – | – | – | –
6 | COc1cc(/C=C/C(=O)c2cc(OC)c(OC)c(OC)c2)ccc1O | 12.5 (≈ 4.3 µg/mL) | 57.6 | – | 12.5 (≈ 4.3 µg/mL) | – | 12.5 (≈ 4.3 µg/mL) | – | – | Dose-dependent effect | 86.1 | – | 99.9 | – | Non-toxic | – | 98.8 | 88.2 | inhibition at 5 µM (Helicobacter pylori [8]): 91%; inhibition at 10 µM (Helicobacter pylori [10]): 100%; inhibition at 5 µM (Helicobacter pylori [16]): 98.6%

— ChEMBL document CHEMBL1221347, “Identification of 3',4',5'-trimethoxychalcone analogues as potent inhibitors of Helicobacter pylori-induced inflammation in human gastric epithelial cells” (Bioorg Med Chem Lett, 2010)
